# Results as given in BindingDB's records for doi:10.1021/np900192r (Cnrs, 2009).
# pKi: −log10 of the molar value.
# Biological target: Bcl-2-like protein 1 (Homo sapiens, UniProt Q07817)
# Test: Binding affinity to Bcl-xL by fluorescein-labeled Bak-BH3 peptide competition binding assay
# Method in brief: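 Fluorescence polarization competition on Bcl-xL against a fluorescein-tagged Bak BH3-domain peptide as the reference ligand. Ki is the dissociation constant at equilibrium with the reference ligand. Unlabeled Bak(BH3) peptide and a substituted terphenyl derivative served as positive controls. Bcl-xL values are from duplicate runs.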
# Sequence of Bcl-2-like protein 1 (Q07817 whole entry): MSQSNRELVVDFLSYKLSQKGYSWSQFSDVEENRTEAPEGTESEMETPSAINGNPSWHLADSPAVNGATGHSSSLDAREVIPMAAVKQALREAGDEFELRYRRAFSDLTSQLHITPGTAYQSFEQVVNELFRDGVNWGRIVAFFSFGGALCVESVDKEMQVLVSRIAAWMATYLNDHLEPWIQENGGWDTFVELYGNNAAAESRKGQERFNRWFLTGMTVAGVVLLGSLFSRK
row,Structure (SMILES),pKi
1,"CC(=O)O[C@@H]1[C@@H](OC(C)=O)[C@@H](O)[C@H](OC[C@]2(C)[C@@H](OC(C)=O)C[C@H](O)[C@]3(C)[C@H]4CC=C5[C@H]6C[C@](C)(C(=O)O)CC[C@]6(C)CC[C@@]5(C)[C@]4(C)CC[C@@H]23)O[C@H]1C [23-O-[alpha-L-(3',4'-Diacetylrhamnopyranosyl]-3beta-acetylimberbic acid]",< 4.00
2,COC(=O)[C@]1(C)CC[C@]2(C)CC[C@]3(C)C(=CC[C@@H]4[C@@]5(C)[C@@H](O)C[C@H](OC(C)=O)[C@@](C)(CO[C@@H]6O[C@@H](C)[C@H](OC(C)=O)[C@@H](O)[C@H]6O)[C@@H]5CC[C@]43C)[C@H]2C1 [23-O-[alpha-L-(4'-Acetylrhamnopyranosyl]-3beta-acetylimberbic acid 29-methyl ester],< 4.00
3,CC(=O)O[C@@H]1[C@@H](O)[C@@H](O)[C@H](OC[C@]2(C)[C@@H](OC(C)=O)C[C@H](O)[C@]3(C)[C@H]4CC=C5[C@H]6C[C@](C)(C(=O)O)CC[C@]6(C)CC[C@@]5(C)[C@]4(C)CC[C@@H]23)O[C@H]1C [23-O-[alpha-L-(4'-Acetylrhamnopyranosyl]-3beta-acetylimberbic acid],< 4.00
